The entries come from a sample that favours hits as a whole.
T cruzi HTS: inhibitors of intracellular Trypanosoma cruzi, primary screen, cell-based, plate reader, single point, set 2. activity score (inhibition), % at 5.01 µM. AID 651903, 2012. intracellular Trypanosoma cruzi in host cells. actives 4.9% (n = 22,000); in the data active = activity score above about 55%; inconclusive = no clear call, values can overlap the other calls;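 also: parasites and compound incubated about four days before reading; 0% = median of neutral control wells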
INS-1E ATP HTS: protection of INS-1E cells from cytokine death, primary screen, ATP luminescence, single point; INS-1E cytokine-induced death, 48 h; normalised: neutral wells 0, positive control 100; protection from cytokine-induced ATP loss, % at 10 µM; actives 0.1% (n = 20,000); AID 488910, 2010;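 active = mean replicate protection from cytokine-induced ATP loss at least 50% and at least 75% of replicates each reaching 50%; inconclusive = meets only one of the two criteria, mean or replicate share; inactive = fails both the mean and replicate share criteria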
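Assay system: INS-1E rat insulinoma cells. Amount: 8000 cells per well. Medium: phenol-red-free RPMI with 5% fetal bovine serum. Reagent: IL-1β, TNF-α and IFN-γ cytokine mix. Doses: one compound concentration, pin transfer. Schedule: 48 h co-treatment, 10 min post-lysis read. Detection: CellTiter-Glo luminescence measuring cellular ATP.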
A1 apoptosis 2: A1 inhibitors via caspase activation, primary screen, cell-based, luminescence, HTS, two replicates | MEF A1-2A-BIM cells, caspase-Glo luminescence, 3 h; percent of clofoctol response, DMSO zero | caspase activation, % (concentration not given with the values) | 24,000 tested, under 10 active; in the data active = caspase activation above about 5.9%; inconclusive = no clear call, values can overlap the other calls; inactive = below about 2.2%
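Test system – A1-2A-BIM-expressing MEF cells · Input – 2500 cells/well · Medium – RPMI-1640 growth medium with 10% FBS · Compound dosing – 50 nL pinned compound · Timing – 3 h compound exposure at 37 °C · Technique – Caspase-Glo luminescence (DEVD substrate) · Evaluation – Caspase-3/7 activity from luminescence increase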
The depositor's hits bear a star.

`C[C@H](CO)N1C[C@H](C)[C@@H](CN(C)Cc2ccc(C(F)(F)F)cc2)Oc2c(cccc2N(C)C)C1=O` gave T cruzi HTS 11, INS-1E ATP HTS -17 and A1 apoptosis 2 0.
C[C@@H]1CN([C@@H](C)CO)C(=O)c2cc(NS(=O)(=O)c3ccc(Cl)cc3)ccc2O[C@@H]1CN(C)Cc1ccccc1 was read as T cruzi HTS 7, INS-1E ATP HTS -11 and A1 apoptosis 2 0.
Screening C[C@H](CO)N1C[C@H](C)[C@H](CN(C)C)Oc2ncc(C#Cc3ccccc3)cc2C1=O returned T cruzi HTS 78* and A1 apoptosis 2 0.
C[C@H](CO)N1C[C@H](C)[C@@H](CN(C)Cc2ccc(Oc3ccccc3)cc2)Oc2c(NC(=O)CCCCCC(=O)Nc3ccccc3N)cccc2C1=O was read as A1 apoptosis 2 0.
CNC[C@@H]1Oc2ccc(NC(=O)Nc3c(C)noc3C)cc2C(=O)N([C@@H](C)CO)C[C@H]1C was read as T cruzi HTS 3, INS-1E ATP HTS 3 and A1 apoptosis 2 -1.
C[C@@H]1CN([C@H](C)CO)C(=O)c2cccc(NC(=O)c3ccc(-c4nccs4)cc3)c2O[C@H]1CN(C)Cc1ccc2c(c1)OCO2 was read as T cruzi HTS 45 and INS-1E ATP HTS -4.
Screening COC(=O)CCCCCCC(=O)N/N=C/[C@H](O)[C@@H](O)[C@H](O[C@@H]1O[C@H](CO)[C@H](O)[C@H](O)[C@H]1O)[C@H](O)CO returned T cruzi HTS -7, INS-1E ATP HTS 3 and A1 apoptosis 2 1.
`C[C@@H]1CN([C@@H](C)CO)C(=O)c2cccc(NC(=O)Nc3cccc4ccccc34)c2O[C@@H]1CN(C)Cc1ccc(C(F)(F)F)cc1` gave T cruzi HTS 39 and INS-1E ATP HTS -25.
C[C@H]1CN([C@@H](C)CO)C(=O)CCCn2cc(nn2)CO[C@H]1CN(C)Cc1ccc2c(c1)OCO2 was read as T cruzi HTS -3 and A1 apoptosis 2 0.
For Cc1noc(C)c1NC(=O)Nc1cccc2c1O[C@@H](CN(C)C(=O)NC(C)C)[C@@H](C)CN([C@H](C)CO)C2=O the results were T cruzi HTS -3 and INS-1E ATP HTS 6.
C[C@H]1CN([C@@H](C)CO)C(=O)Cc2cc(N(C)C)ccc2O[C@H]1CN(C)Cc1ccc(Oc2ccccc2)cc1 was read as T cruzi HTS 76* and INS-1E ATP HTS -22.
For C[C@@H]1CN([C@H](C)CO)C(=O)c2cccc(NC(=O)c3ccncc3)c2O[C@@H]1CN(C)Cc1ccc(-c2ccccc2)cc1 the results were T cruzi HTS 67*, INS-1E ATP HTS -21 and A1 apoptosis 2 -1.
Screening C[C@@H]1CN([C@@H](C)CO)C(=O)Cc2cc(NC(=O)Nc3cccc4ccccc34)ccc2O[C@@H]1CN(C)Cc1ccc(Cl)c(Cl)c1 returned T cruzi HTS 65* and INS-1E ATP HTS -62.
`C[C@@H]1CN([C@@H](C)CO)C(=O)c2cc(NS(C)(=O)=O)ccc2O[C@@H](C)CCCCO[C@@H]1CN(C)C` gave A1 apoptosis 2 0.
Screening C[C@H](CO)N1C[C@H](C)[C@H](CN(C)S(=O)(=O)c2ccccc2)OCCCC[C@H](C)Oc2ccc(NC(=O)c3ccccc3)cc2C1=O returned A1 apoptosis 2 0.
For C[C@H](CO)N1C[C@H](C)[C@H](CN(C)Cc2ccc3c(c2)OCO3)Oc2c(NC(=O)c3ccncc3)cccc2C1=O the results were T cruzi HTS 64*, INS-1E ATP HTS -1 and A1 apoptosis 2 2.
Screening C[C@@H]1CN([C@H](C)CO)C(=O)c2cccc(NC(=O)c3cnccn3)c2O[C@H]1CN(C)Cc1ccc(Cl)c(Cl)c1 returned T cruzi HTS 28 and INS-1E ATP HTS -11.
C[C@H](CO)N1C[C@H](C)[C@H](CN(C)S(=O)(=O)c2ccc(C#N)cc2)Oc2ncc(-c3cccc(C(F)(F)F)c3)cc2C1=O was read as T cruzi HTS 10 and A1 apoptosis 2 0.
For C[C@@H]1CN([C@@H](C)CO)C(=O)Cc2cc(NC(=O)Nc3cccc4ccccc34)ccc2O[C@@H]1CN(C)Cc1ccccc1 the results were T cruzi HTS 67* and INS-1E ATP HTS -22.
Screening C[C@@H]1CN([C@@H](C)CO)C(=O)c2cccc(NC(=O)c3nc4ccccc4s3)c2O[C@@H]1CN(C)S(C)(=O)=O returned T cruzi HTS 1 and INS-1E ATP HTS 3.
C[C@H]1CN([C@@H](C)CO)C(=O)c2cccc(NC(=O)c3ccc(-c4nccs4)cc3)c2O[C@H]1CN(C)Cc1ccc(Cl)c(Cl)c1 was read as T cruzi HTS 62*, INS-1E ATP HTS -47 and A1 apoptosis 2 0.
Screening C[C@@H]1CN([C@H](C)CO)C(=O)Cc2cc(NC(=O)Nc3ccc(C(F)(F)F)cc3)ccc2O[C@@H]1CN(C)Cc1ccc(Oc2ccccc2)cc1 returned T cruzi HTS 80*, INS-1E ATP HTS -35 and A1 apoptosis 2 1.
`CNC[C@H]1OCCCC[C@@H](C)Oc2ccc(NS(=O)(=O)c3ccc(F)cc3)cc2C(=O)N([C@H](C)CO)C[C@@H]1C` gave T cruzi HTS 10, INS-1E ATP HTS 2 and A1 apoptosis 2 0.
C[C@@H]1CN([C@H](C)CO)C(=O)c2cc(NS(=O)(=O)c3ccc(Cl)cc3)ccc2O[C@H]1CN(C)Cc1ccc(C(F)(F)F)cc1 was read as T cruzi HTS 47, INS-1E ATP HTS -32 and A1 apoptosis 2 1.
For C[C@@H]1CN([C@H](C)CO)C(=O)c2cccc(NC(=O)c3nc4ccccc4s3)c2O[C@@H]1CN(C)Cc1ccc(C(=O)Nc2ccccc2N)cc1 the results were A1 apoptosis 2 0.
Screening C[C@H](CO)N1C[C@H](C)[C@H](CN(C)Cc2ccccc2)Oc2ccc(N(C)C)cc2CC1=O returned T cruzi HTS 4, INS-1E ATP HTS -2 and A1 apoptosis 2 0.
For C[C@H]1CN([C@@H](C)CO)C(=O)c2cccc(NC(=O)c3nc4ccccc4s3)c2O[C@H]1CN(C)S(=O)(=O)c1ccc(F)cc1 the results were T cruzi HTS 74* and INS-1E ATP HTS -31.
Screening C[C@@H]1CN([C@H](C)CO)C(=O)Cc2cc(NC(=O)Nc3cccc4ccccc34)ccc2O[C@@H]1CN(C)C(=O)Nc1ccc(C(F)(F)F)cc1 returned T cruzi HTS 26 and INS-1E ATP HTS -6.
`C[C@@H]1CN([C@H](C)CO)C(=O)c2cc(NC(=O)Nc3ccc(C(F)(F)F)cc3)ccc2O[C@H]1CN(C)Cc1ccc(C(=O)Nc2ccccc2N)cc1` gave T cruzi HTS 57*, INS-1E ATP HTS -13 and A1 apoptosis 2 0.
C[C@@H]1CN([C@@H](C)CO)C(=O)c2cc(NC(=O)Nc3ccc(C(F)(F)F)cc3)ccc2O[C@@H](C)CCCCO[C@@H]1CN(C)S(=O)(=O)c1cccs1 was read as A1 apoptosis 2 -1.
